Measured values taken from ChEMBL document CHEMBL1148220, “Antineoplastic agents. 529. Isolation and structure of nootkastatins 1 and 2 from the Alaskan yellow cedar Chamaecyparis nootkatensis” (2004).
Values after ≈ are worked out from the molar mass of the structure shown. Active and inactive are the calls of the source. No cut-off for these calls is given here.

Legend:
MCF7 = experiment: Cytotoxicity against human MCF7 cells after 48 hrs by SRB assay; assay type: functional; conditions: MCF7, 48 h
P388 = experiment: Cytotoxicity against mouse P388 cells; assay type: functional; conditions: read-out: ED50 (the source's name)
BXPC-3 = experiment: Cytotoxicity against human BxPC3 cells after 48 hrs by SRB assay; assay type: functional; conditions: BXPC-3, 48 h
SF-268 = experiment: Cytotoxicity against human SF268 cells after 48 hrs by SRB assay; assay type: functional; conditions: SF-268, 48 h
NCI-H460 = experiment: Cytotoxicity against human NCI-H460 cells after 48 hrs by SRB assay; assay type: functional; conditions: NCI-H460, 48 h
KM-20L2 = experiment: Cytotoxicity against human KM20L2 cells after 48 hrs by SRB assay; assay type: functional; conditions: KM-20L2, 48 h
DU-145 = experiment: Cytotoxicity against human DU145 cells after 48 hrs by SRB assay; assay type: functional; conditions: DU-145, 48 h
Cryptococcus neoformans = experiment: Antimicrobial activity against Cryptococcus neoformans ATCC 90122 after 24 hrs by broth microdilution assay; assay type: functional; conditions: ATCC 90112, 24 h, in the assay text read “ATCC 90112” for “ATCC 90122”
Summary of the method: (§1)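 Yeasts were tested by NCCLS broth microdilution. Compounds were dissolved in a small volume of sterile DMSO and diluted in the appropriate medium immediately before testing. MIC was the lowest concentration inhibiting all visible growth (optically clear). Assays were repeated on separate days.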

Candida albicans [1] = experiment: Antimicrobial activity against Candida albicans ATCC 90028 after 48 hrs by broth microdilution assay; assay type: functional; conditions: ATCC 90028, 48 h; summary of the method: as §1
Staphylococcus aureus = experiment: Antimicrobial activity against Staphylococcus aureus ATCC 29213 after 24 hrs by broth microdilution assay; assay type: functional; conditions: ATCC 29213, 24 h
Summary of the method: (§2)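 Bacterial MICs were determined by NCCLS broth microdilution. Compounds were dissolved in a small volume of sterile DMSO and diluted in the appropriate medium just before testing. MIC was the lowest concentration giving no visible growth (optically clear). Assays were repeated on separate days.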

Streptococcus pneumoniae = experiment: Antimicrobial activity against Streptococcus pneumoniae ATCC 6303 after 24 hrs by broth microdilution assay; assay type: functional; conditions: ATCC 6303, 24 h; summary of the method: as §2
Enterococcus faecalis = experiment: Antimicrobial activity against Enterococcus faecalis ATCC 29212 after 24 hrs by broth microdilution assay; assay type: functional; conditions: ATCC 29212, 24 h; summary of the method: as §2
Micrococcus luteus = experiment: Antimicrobial activity against Micrococcus luteus Presque Isle 456 after 24 hrs by broth microdilution assay; assay type: functional; summary of the method: as §2
Escherichia coli = experiment: Antimicrobial activity against Escherichia coli ATCC 25922 at 64 ug/mL after 24 hrs by broth microdilution assay; assay type: functional, organism-based
Enterobacter cloacae = experiment: Antimicrobial activity against Enterobacter cloacae ATCC 13047 at 64 ug/mL after 24 hrs by broth microdilution assay; assay type: functional, organism-based
[2] = tested on: Stenotrophomonas maltophilia; experiment: Antimicrobial activity against Stenotrophomonas maltophilia ATCC 13637 at 64 ug/mL after 24 hrs by broth microdilution assay; assay type: functional, organism-based
Neisseria gonorrhoeae = experiment: Antimicrobial activity against Neisseria gonorrhoeae ATCC 49226 at 64 ug/mL after 24 hrs by broth microdilution assay; assay type: functional; conditions: ATCC 49226, 24 h
Candida albicans [3] = experiment: Antimicrobial activity against Candida albicans ATCC 90028 at 64 ug/mL after 48 hrs by broth microdilution assay; assay type: functional, organism-based

CC(C)c1c(O)ccc2c1[C@H](O)C[C@H]1C(C)(C)CCC[C@]21C
GI50 (MCF7): 2.1 µg/mL (≈ 6.94 µM)
EC50 (P388): 1.7 µg/mL (≈ 5.62 µM)
GI50 (BXPC-3): 1.8 µg/mL (≈ 5.95 µM)
GI50 (SF-268): 2.3 µg/mL (≈ 7.6 µM)
GI50 (NCI-H460): 1.8 µg/mL (≈ 5.95 µM)
GI50 (KM-20L2): 2.3 µg/mL (≈ 7.6 µM)
GI50 (DU-145): 2.6 µg/mL (≈ 8.6 µM)
MIC (Cryptococcus neoformans): 16 µg/mL (≈ 52.9 µM)
MIC (Candida albicans [1]): 64 µg/mL (≈ 212 µM)
MIC (Staphylococcus aureus): 16 µg/mL (≈ 52.9 µM)
MIC (Streptococcus pneumoniae): 16 µg/mL (≈ 52.9 µM)
MIC (Enterococcus faecalis): 16 µg/mL (≈ 52.9 µM)
MIC (Micrococcus luteus): 8 µg/mL (≈ 26.4 µM)
Activity (Escherichia coli): inactive
Activity (Enterobacter cloacae): inactive
Activity [2]: inactive
MIC (Neisseria gonorrhoeae): 8 µg/mL (≈ 26.4 µM)

CC(C)c1c(O)ccc2c1C=C[C@H]1C(C)(C)CCC[C@]21C
GI50 (MCF7): > 10 µg/mL
EC50 (P388): 3.7 µg/mL (≈ 13 µM)
GI50 (BXPC-3): > 10 µg/mL
GI50 (SF-268): > 10 µg/mL
GI50 (NCI-H460): > 10 µg/mL
GI50 (KM-20L2): > 10 µg/mL
GI50 (DU-145): > 10 µg/mL
MIC (Cryptococcus neoformans): 16 µg/mL (≈ 56.3 µM)
Activity (Candida albicans [3]): inactive
MIC (Staphylococcus aureus): 16 µg/mL (≈ 56.3 µM)
MIC (Streptococcus pneumoniae): 32 µg/mL (≈ 113 µM)
MIC (Enterococcus faecalis): 16 µg/mL (≈ 56.3 µM)
MIC (Micrococcus luteus): 4 µg/mL (≈ 14.1 µM)
Activity (Escherichia coli): inactive
Activity (Enterobacter cloacae): inactive
Activity [2]: inactive
MIC (Neisseria gonorrhoeae): 8 µg/mL (≈ 28.1 µM)
